The source of these data is the array DNA melting data of Ke et al. (doi:10.1101/2024.01.08.574731).

Series [1] in a line: melting temperature; fluorescence melt of hairpins on a sequencing array, two-state fit, raised by 9.35 °C to match UV melts. The settings on record: sodium 0.088 M. The essentials:
(§1)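 In 50 mM Na-HEPES pH 8.0 containing 25 mM NaCl, hairpins from the library on a sequenced MiSeq flow cell were imaged for Cy3 fluorescence at 2.5 °C steps up to 60 °C, with Cy3 and quencher oligos annealed. After normalisation to pre-quench Cy3 and to control constructs, two-state fits with bootstrapping gave melting temperature and folding enthalpy. Four replicates were combined by inverse-variance weighting, and fitted temperatures were shifted up by 9.35 °C to match UV melts.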

Series [2] can be described thus: folding enthalpy; higher = less favourable; fluorescence melt of hairpins on a sequencing array, two-state fit. The note with it: sodium 0.088 M. The procedure, abridged: as §1

On to GGATCTGGAAACAGGTCC (((.(((....))).))), for which the Tm in series [1] stood at 50.6 °C. For the same sequence, the folding enthalpy in series [2] is -31.5 kcal/mol.
For GGATGAGGAAACTCGTTC (.(.(((....))).).) the same measures were 28.3 °C and -15.8 kcal/mol.
For GGATGAGGAAACTTATCC ((((.((....)).)))) the same measures were 38.6 °C and -33.4 kcal/mol.
For GGATGCCGAAAGGCTTCC (((.(((....))).))) the same measures were 60.3 °C and -28.6 kcal/mol.
As to GGATGCGAAAGCAATTCC ((((((....)))..))), the Tm in series [1] came out at 36.7 °C. In addition, in series [2], the folding enthalpy is -16.1 kcal/mol.
The corresponding values for GGATGCGAAAGCAGCTCC ((((((....)))..))) are 47.5 °C and -11.3 kcal/mol.
For GGATGCGAAAGCAGGTCC ((((((....)))..))) the same measures were 37.7 °C and -11.8 kcal/mol.
For GGATGCGAAAGCATGTCC ((((((....)))..))) the same measures were 35.9 °C and -11.7 kcal/mol.
Turning to GGATGCGAAAGCATTTCC ((((((....)))..))), the Tm in series [1] is 38.8 °C. The folding enthalpy in series [2] is -11.1 kcal/mol.
With GGATGCGGAAACGTATCC ((((.((....)).)))), the Tm in series [1] amounted to 52.6 °C. Moreover, the folding enthalpy in series [2] is -46.7 kcal/mol.
For GGATGGACGAAAGTCTCC (((..(((....)))))) the same measures were 32.5 °C and -13.6 kcal/mol.
The corresponding values for GGATGGCGAAAGCCCTCC (((.(((....))).))) are 49.2 °C and -31.2 kcal/mol.
The corresponding values for GGATGGCGAAAGCCTTCC (((.(((....))).))) are 56.6 °C and -24.3 kcal/mol.
On to GGATGGGGAAACCCGTCC (((.(((....))).))), for which, in series [1], the Tm is 54.2 °C. The folding enthalpy in series [2] is -48.4 kcal/mol.
For GGATGTCGAAAGACTCC (((.(((....)))))) the same measures were 51.8 °C and -25.3 kcal/mol.
The corresponding values for GGATGTCGAAAGACTTCC (((.(((....))).))) are 51.5 °C and -39.6 kcal/mol.
Consider GGATGTGGAAACATGTCC (((..((....))..))), for which the Tm in series [1] is 40 °C. Besides, the folding enthalpy in series [2] was -20.9 kcal/mol.
The corresponding values for GGATTAGAAATAATCC ((((((....)))))) are 42.8 °C and -29.3 kcal/mol.
Regarding GGATTCCGAAAGGACTCC (((.(((....))).))), the Tm in series [1] is 47 °C. Also, in series [2], the folding enthalpy was -38.8 kcal/mol.
For GGATTCGAAAGAAGCTCC ((((((....)))..))) the same measures were 32.8 °C and -14.2 kcal/mol.
For GGATTCGGAAACGGATCC ((((.((....)).)))) the same measures were 53 °C and -39.2 kcal/mol.
On to GGATTGCCGAAAGGCTCC (((..(((....)))))), for which the Tm in series [1] was 37.6 °C. The folding enthalpy in series [2] is -8.38 kcal/mol.
The corresponding values for GGATTGCGAAAGCATCC (((.(((....)))))) are 50.8 °C and -20.8 kcal/mol.
The corresponding values for GGATTGGCGAAAGCCTCC (((..(((....)))))) are 35.3 °C and -10.5 kcal/mol.
For GGATTGGGAAACCAATCC (((((((....))))))) the same measures were 60.2 °C and -48.6 kcal/mol.
As to GGATTTCCGAAAGGATCC (((..(((....)))))), the Tm in series [1] was 34.2 °C. The folding enthalpy in series [2] was -17.6 kcal/mol.
For GGATTTCGAAAGAACTCC (((.(((....))).))) the same measures were 38 °C and -29.4 kcal/mol.
The corresponding values for GGCAAACGAAAGTTGGCC (((.(((....))).))) are 60.2 °C and -43.9 kcal/mol.
As for GGCAAAGGAAACCTTGCC (((((.(....).))))), in series [1], the Tm is 49.3 °C. Moreover, the folding enthalpy in series [2] was -31.5 kcal/mol.
For GGCAAAGGAAACTTTGTC (.(((((....))))).) the same measures were 46.5 °C and -29.1 kcal/mol.
The corresponding values for GGCAACGAAAGTTCTGCC ((((((....)))..))) are 40.4 °C and -27.3 kcal/mol.
For GGCAACGAAAGTTGTGCC ((((((....)))..))) the same measures were 51.2 °C and -13.5 kcal/mol.
Regarding GGCAACGAAAGTTTAGCC ((((((....)))..))), the Tm in series [1] was 43.5 °C. In addition, the folding enthalpy in series [2] was -29.1 kcal/mol.
For GGCAACGCGAAAGCGGCC (((..(((....)))))) the same measures were 59.7 °C and -19.8 kcal/mol.
For GGCAAGCCGAAAGGCGCC (((..(((....)))))) the same measures were 59.8 °C and -14.4 kcal/mol.
For the sequence GGCAAGGGAAACCTTGTC (.(((((....))))).), in series [1], the Tm came to 50.6 °C. In addition, the folding enthalpy in series [2] is -31.7 kcal/mol.
